Read-outs that look alike come from different tables or passages of the source.
Columns and labels:
[1] = tested on: HMLER-shEcad mammospheres; test: Mammosphere formation inhibition; type: cell-based; conditions: IC20 value for 5 days
Method in brief: (§1)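 HMLER-shEcad or MCF10A cells were grown as mammospheres/spheroids with test compound at its IC20 for 5 days. Spheres were assessed by inverted microscope with bright-field imaging (×20), and formation was quantified against untreated cells. SD, Student t-test.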

[2] = tested on: MCF10A spheroids; test: Non-tumorigenic spheroid formation inhibition; type: cell-based; conditions: IC20 value for 5 days
Method in brief: as §1

[3] = tested on: MCF10A spheroids; test: Non-tumorigenic spheroid viability; type: cell-based; conditions: Homo sapiens, MCF-10A, read-out: IC50, MCF10A spheroid viability
[4] = tested on: HMLER-shEcad cells; conditions: read-out: HMLER-shEcad IC50/nM; 72 h incubation; cited from earlier work
[5] = tested on: HMLER-shEcad cells; test: MTT cytotoxicity assay, breast CSC-enriched cells; type: cell-based; conditions: read-out: HMLER-shEcad IC50/nM
[6] = tested on: HMLER cells; test: MTT cytotoxicity assay, bulk breast cancer cells; type: cell-based; conditions: read-out: HMLER IC50/nM
[7] = tested on: HMLER-shEcad mammospheres; conditions: cited from earlier work
[8] = 72 h incubation, mean of three independent experiments ± SD

## CC[C@@H](C(=O)[C@@H](C)[C@@H](O)[C@H](C)[C@@H]1O[C@@H]([C@@H](CC)C(=O)O)CC[C@@H]1C)[C@H]1O[C@]2(C=C[C@@H](O)[C@]3(CC[C@@](C)([C@H]4CC[C@](O)(CC)[C@H](C)O4)O3)O2)[C@H](C)C[C@@H]1C [Salinomycin]
[1]
  decrease in number of HMLER-shEcad mammospheres formed compared to the untreated control: 53%
[2]
  decrease in number of MCF10A spheroids formed: 40%
[3]
  IC50: 14900 ± 500 nM
[4]
  IC50: 4200 ± 400 nM

## N.N.[Cl][Pt][Cl] [Cisplatin]
[5]; [8]
  IC50: 5640 ± 304 nM
[6]; [8]
  IC50: 2565 ± 21 nM

## Cc1cnc2c(ccc3c(C)c(C)cnc32)c1C.[Cl][Mn][Cl] [Mn(3,4,7,8-tetramethyl-1,10-phenanthroline)Cl2]
[5]; [8]
  IC50: 170 ± 14 nM
[6]; [8]
  IC50: 163 ± 21 nM

## Cc1cnc2c(ccc3c(C)c(C)cnc32)c1C [3,4,7,8-Tetramethyl-1,10-phenanthroline]
[5]; 72 h
  IC50: 720 ± 84 nM
[6]; 72 h
  IC50: 785 ± 10 nM

## O=C(O)Cc1ccccc1Nc1c(Cl)cccc1Cl [Diclofenac]
[7]
  effect on number or size of HMLER-shEcad mammospheres formed: does not significantly affect

## [Cl][Mn][Cl] [MnCl2·4H2O]
[5]; [8]
  IC50: 7760 ± 318 nM
